Reference: ChEMBL document CHEMBL2157989, “Synthesis and biological evaluation of antibody conjugates of phosphate prodrugs of cytotoxic DNA alkylators for the targeted treatment of cancer” (J Med Chem, 2012)
≈ marks a conversion by molar mass, not a printed value.

Tests used:
[1] = Prodrug conversion assessed as 1 - [ S ] - ( Ch l o r ome t h y l ) - 5 - h y d r o x y - 3 - { { 5 - [ 5 - ( 3 -methyldithiopropionyl)indol-2-yl-carbonyl amino]indole-2-yl}- carbonyl}-1,2-dihydro-3H-benz[e]indole formation in presence of rabbit intestine alkaline phosphatase at pH 7.4; format: physicochemical; conditions: in vitro
[2] = Solubility in water containing 5% DMF at 1.5 mg sonicated for 45 mins followed by centrifugation for 45 mins by UV/Vis spectroscopy; format: physicochemical; conditions: 0.75 h
[3] = Prodrug conversion assessed as 1 - [ S ] - ( Ch l o r ome t h y l ) - 5 - h y d r o x y - 3 - { { 5 - [ 5 - ( 3 -methyldithiopropionyl)indol-2-yl-carbonyl amino]indole-2-yl}- carbonyl}-1,2-dihydro-3H-benz[e]indole formation in presence of porcine mucosa alkaline phosphatase at pH 7.4; format: physicochemical; conditions: pig, isolated protein
[4] = Solubility of the compound in 5% DMA and 95% buffer at pH 7 at 1.5 mg sonicated for 45 mins followed by centrifugation for 45 mins by UV/Vis spectroscopy; format: physicochemical
In short: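 For buffers with 5% or less DMA, a 50 mM stock of compound in DMA is diluted 20–100 times into pH 7.0 buffer. It is then sonicated for 45 min and centrifuged at 1400g for 45 min. Supernatant is quantified by UV/vis at 340 nm, with ε of 41500 (DC1–SR₂ compounds) or 34500 M⁻¹ cm⁻¹ (phosphate prodrugs).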

[5] = Solubility in dichloromethane at 1.5 mg sonicated for 45 mins followed by centrifugation for 45 mins by UV/Vis spectroscopy; format: physicochemical; conditions: 0.75 h
[6] = Cytotoxicity against human NAMALWA cells assessed as cell survival after 72 hrs in presence of bovine alkaline phosphatase by clonogenic assay; format: functional, cell-based; conditions: NAMALVA
In short: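 Clonogenic assay: cells in RPMI 1640 with 10% heat-inactivated FBS were plated at 1000–5000 cells/well. Test agent (0–3 nM) was combined with alkaline phosphatase from bovine liver, and cells were exposed for 72 h. Colonies then grew for 7–10 days after plating and were stained with 0.2% crystal violet in 10% formalin/PBS. Surviving fraction is relative to untreated control wells.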

[7] = Prodrug conversion assessed as 1-[S]-(Chloromethyl)-5-hydroxy-3-{{5-[5-(3-methyldithiopropionyl)indol-2-yl-carbonyl amino]indole-2-yl}- carbonyl}-1,2-dihydro-3H-benz[e]indole formation in presence of bovine kidney alkaline phosphatase at pH 7.4; format: physicochemical; conditions: cattle, isolated protein
[8] = system: HL-60; assay: Cytotoxicity against human HL60 cells assessed as cell survival after 72 hrs by clonogenic assay; format: functional, cell-based; conditions: HL-60, 72 h
In short: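 Cells were kept in RPMI 1640 with 10% heat-inactivated FBS at 37 °C and 6% CO₂. They were plated at 1000–5000 cells/well and exposed to 0–3 nM test agent for 72 h. Medium was then replaced and colonies grew for 7–10 days in total after plating. Colonies were fixed and stained with 0.2% crystal violet in 10% formalin/PBS, then counted. Surviving fraction = colonies in treated wells / colonies in control wells; IC₅₀ was taken from this.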

[9] = Prodrug activation assessed as enzyme-mediated compound dephosphorylation in presence of bovine intestinal mucosa alkaline phosphatase P7640 at pH 7.4 by HPLC; conditions: cattle, isolated protein
[10] = Prodrug activation assessed as enzyme-mediated compound dephosphorylation in presence of calf intestine mucosa alkaline phosphatase P79390 at pH 7.4 by HPLC; conditions: cattle, isolated protein
[11] = Solubility in water containing 5% DMA at 1.5 mg sonicated for 45 mins followed by centrifugation for 45 mins by UV/Vis spectroscopy; format: physicochemical; conditions: 0.75 h
[12] = Stability of the compound in 5 % DMA assessed as cyclopropyl ring formation incubated for 1 yr at room temperature at pH 7 by HPLC analysis; format: physicochemical; conditions: buffer, pH 7, 8766 h
In short: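 Phosphate prodrug is stored for one year at room temperature in phosphate buffer containing 5% DMA at pH ~7. Conversion to the ring-closed cyclopropyl form is monitored by HPLC.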

[13] = Solubility in DMF at 1.5 mg sonicated for 45 mins followed by centrifugation for 45 mins by UV/Vis spectroscopy; format: physicochemical; conditions: 0.75 h
In short: (§1)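 Solid compound (~1.5 mg) in the stated solvent was sonicated 45 min, then centrifuged at 1400g for 45 min. The supernatant concentration was read by UV/vis at 340 nm, using ε = 41500 M⁻¹ cm⁻¹ for the free phenols and 34500 M⁻¹ cm⁻¹ for the phosphate prodrugs (pH 7.0 values).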

[14] = Solubility in methanol at 1.5 mg sonicated for 45 mins followed by centrifugation for 45 mins by UV/Vis spectroscopy; format: physicochemical; conditions: 0.75 h; in short: as §1
[15] = Solubility of the compound in 10% DMA and 90% buffer at pH 7 at 1.5 mg sonicated for 45 mins followed by centrifugation for 45 mins by UV/Vis spectroscopy; format: physicochemical
In short: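 About 1.5 mg of compound is sonicated for 45 min in pH 7.0 buffer containing 10% or 20% DMA, then centrifuged at 1400g for 45 min. Supernatant concentration is read by UV/vis at 340 nm. ε at pH 7.0 is 41500 M⁻¹ cm⁻¹ for DC1–SR₂ compounds and 34500 M⁻¹ cm⁻¹ for phosphate prodrugs.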

[16] = Solubility in water containing 5% acetone at 1.5 mg sonicated for 45 mins followed by centrifugation for 45 mins by UV/Vis spectroscopy; format: physicochemical; conditions: 0.75 h
[17] = Prodrug conversion assessed as 1-[S]-(Chloromethyl)-5-hydroxy-3-{{5-[5-(4-methyldithio-3,3- dimethyl butyryl)indol-2-yl-carbonyl amino]indole-2-yl}carbonyl}- 1,2-dihydro-3H-benz[e]indole formation in presence of bovine kidney alkaline phosphatase at pH 7.4; format: physicochemical; conditions: cattle, isolated protein
[18] = Prodrug conversion assessed as 1-[S]-(Chloromethyl)-5-hydroxy-3-{{5-[5-(4-methyldithio-3,3- dimethyl butyryl)indol-2-yl-carbonyl amino]indole-2-yl}carbonyl}- 1,2-dihydro-3H-benz[e]indole formation in presence of bovine liver alkaline phosphatase at pH 7.4; format: physicochemical; conditions: cattle, isolated protein
[19] = Prodrug conversion assessed as 1-[S]-(Chloromethyl)-5-hydroxy-3-{{5-[5-(4-methyldithio-3,3- dimethyl butyryl)indol-2-yl-carbonyl amino]indole-2-yl}carbonyl}- 1,2-dihydro-3H-benz[e]indole formation in presence of rabbit intestine alkaline phosphatase at pH 7.4; format: physicochemical; conditions: in vitro

Compound | Drug metabolism [1] | solubility [2] | Drug metabolism [3] | solubility at 0.75 h [4] | solubility [5] | IC50 [6] | Drug metabolism [7] | IC50 [8] | Drug metabolism [9] | Drug metabolism [10] | solubility [11] | Drug degradation [12] | solubility [13] | solubility [14] | solubility at 0.75 h [15] | solubility [16] | Drug metabolism [17] | Drug metabolism [18] | Drug metabolism [19]
CSSCCC(=O)Nc1ccc2[nH]c(C(=O)Nc3ccc4[nH]c(C(=O)N5C[C@@H](CCl)c6c5cc(OP(=O)(O)O)c5ccccc65)cc4c3)cc2c1 | Active | soluble | Active | 3 mM (≈ 2290 µg/mL) | Insoluble | 0.03 nM | Active | 1.8 nM | Active | Active | soluble | 3% | soluble | Insoluble | 4.7 mM (≈ 3590 µg/mL) | soluble |  |  | 
CSSC(C)(C)CCC(=O)Nc1ccc2[nH]c(C(=O)Nc3ccc4[nH]c(C(=O)N5C[C@@H](CCl)c6c5cc(OP(=O)(O)O)c5ccccc65)cc4c3)cc2c1 |  | soluble |  | 2.9 mM (≈ 2340 µg/mL) | Insoluble | 0.025 nM | Active | 1.9 nM | Active | Active | soluble | 3% | soluble | Insoluble | 4.6 mM (≈ 3710 µg/mL) | soluble | Active | Active | Active
